Data: ChEMBL document CHEMBL1126317, “2-(aminoalkyl)-5-nitropyrazolo[3,4,5-kl]acridines, a new class of anticancer agents” (1992)
The source made the active and inactive calls. The calls are words filed in the database; no cut-off is given here.

Assays:
L1210 [1] = test: In vitro antitumor activity against L1210 leukemia cell line.; type: functional; conditions: Mus musculus, read-out: ID50 (the source's name)
Mus musculus [2] = test: In vivo antitumor activity of the compound(ip, 25 mg/kg for 5 days) against CD2F1 mice implanted intraperitoneally with P388 leukemia cells.; type: functional; conditions: route intraperitoneal
Mus musculus [3] = test: In vivo antitumor activity of the compound(ip, 12.5 mg/kg for 5 days) against CD2F1 mice implanted intraperitoneally with P388 leukemia cells.; type: functional; conditions: route intraperitoneal
Mus musculus [4] = test: In vivo antitumor activity of the compound(ip, 3.12 mg/kg for 5 days) against CD2F1 mice implanted intraperitoneally with P388 leukemia cells; Day 30 survivors=2/6; type: functional; conditions: route intraperitoneal
Mus musculus [5] = test: In vivo antitumor activity of the compound(ip, 3.12 mg/kg for 5 days) against CD2F1 mice implanted intraperitoneally with P388 leukemia cells.; type: functional; conditions: route intraperitoneal
Mus musculus [6] = test: In vivo antitumor activity of the compound(ip, 3.13 mg/kg for 5 days) against CD2F1 mice implanted intraperitoneally with P388 leukemia cells.; type: functional; conditions: route intraperitoneal
Mus musculus [7] = test: In vivo antitumor activity of the compound(ip, 6.25 mg/kg for 5 days) against CD2F1 mice implanted intraperitoneally with P388 leukemia cells; Day 30 survivors=1/6; type: functional; conditions: route intraperitoneal
Mus musculus [8] = test: In vivo antitumor activity of the compound(ip, 12.5 mg/kg for 5 days) against CD2F1 mice implanted intraperitoneally with P388 leukemia cells; Day 30 survivors=1/6; type: functional; conditions: route intraperitoneal
Mus musculus [9] = test: In vivo antitumor activity of the compound(ip, 50 mg/kg for 5 days) against CD2F1 mice implanted intraperitoneally with P388 leukemia cells.; type: functional; conditions: route intraperitoneal
Mus musculus [10] = test: In vivo antitumor activity of the compound(ip, 25 mg/kg for 5 days) against CD2F1 mice implanted intraperitoneally with P388 leukemia cells; Day 30 survivors=1/6; conditions: route intraperitoneal
Mus musculus [11] = test: In vivo antitumor activity of the compound(ip, 25 mg/kg for 5 days) against CD2F1 mice implanted intraperitoneally with P388 leukemia cells.; conditions: route intraperitoneal
Mus musculus [12] = test: In vivo antitumor activity of the compound(ip, 6 mg/kg for 5 days) against CD2F1 mice implanted intraperitoneally with P388 leukemia cells.; type: functional; conditions: route intraperitoneal
Mus musculus [13] = test: In vivo antitumor activity of the compound(ip, 6 mg/kg for 5 days) against CD2F1 mice implanted intraperitoneally with P388 leukemia cells; Day 30 survivors=1/6; type: functional; conditions: route intraperitoneal
L1210 [14] = test: In vitro antitumor activity against L1210 leukemia cell line; IA= Inactive; type: functional, cell-based; conditions: Mus musculus
[15] = Ratio of the ID50's showing antitumor activity against HCT-8 and L1210 leukemia cell lines; type: functional
Method in brief: (§1)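 Ratio taken as ID50 in HCT-8 cells divided by ID50 in L1210 cells, both ID50s expressed as molar concentrations.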

HCT-8 = test: In vitro antitumor activity against HCT-8 colon cancer cell line.; type: functional; conditions: Homo sapiens, read-out: ID50 (the source's name)
Mus musculus [16] = test: In vivo antitumor activity of the compound(ip, 200 mg/kg for 5 days) against CD2F1 mice implanted intraperitoneally with P388 leukemia cells.; type: functional; conditions: route intraperitoneal
Mus musculus [17] = test: In vivo antitumor activity of the compound(ip, 25 mg/kg for 5 days) against CD2F1 mice implanted intraperitoneally with P388 leukemia cells; Day 30 survivors=2/6; type: functional; conditions: route intraperitoneal
[18] = Ratio of the ID50's showing antitumor activity against HCT-8 and L1210 leukemia cell lines.; type: functional; method in brief: as §1

For `CN(C)CCN1Nc2c3cc(N(C)C)ccc3nc3c([N+](=O)[O-])ccc1c23.CS(=O)(=O)O`, which IC50 (L1210 [1]) is on record?
Its IC50 is 600 nM.

What about the T/C (Mus musculus [2]) of the same molecule?
The T/C was 189%.

Which IC50 (L1210 [1]) does the source give for `CCCCOc1ccc2c(c1)-c1nn(CCN(CC)CC)c3ccc([N+](=O)[O-])c(c13)N2.CS(=O)(=O)O` here?
Its IC50 is 12 nM.

And the T/C (Mus musculus [3])?
The T/C was 209%.

With `CC(=O)Oc1ccc2nc3c([N+](=O)[O-])ccc4c3c(c2c1)NN4CCCN(C)C.CS(=O)(=O)O` as the molecule, how does the Activity (Mus musculus [4]) read?
The Activity was 2.

And the IC50 (L1210 [1])?
Its IC50 is 1.9 nM.

And the T/C (Mus musculus [5])?
The T/C was 252%.

Which T/C (Mus musculus [6]) does the source give for `CCOC(=O)Oc1ccc2c(c1)-c1nn(CCN(CC)CC)c3ccc([N+](=O)[O-])c(c13)N2.CS(=O)(=O)O` here?
Its T/C is 243%.

For `CCCC(=O)Oc1ccc2c(c1)-c1nn(CCN(CC)CC)c3ccc([N+](=O)[O-])c(c13)N2.CS(=O)(=O)O`, which IC50 (L1210 [1]) is on record?
The IC50 was 4.3 nM.

What about the Activity (Mus musculus [7]) of the same molecule?
Its Activity is 1.

For `CCOc1ccc2c(c1)-c1nn(CCN(C)C)c3ccc([N+](=O)[O-])c(c13)N2.CS(=O)(=O)O`, which Activity (Mus musculus [8]) is on record?
Its Activity is 1.

With `CCN(CC)CCN1Nc2c3cc(O)c(Cl)cc3nc3c([N+](=O)[O-])ccc1c23.CS(=O)(=O)O` as the molecule, how does the IC50 (L1210 [1]) read?
The IC50 was 150 nM.

What about the T/C (Mus musculus [9]) of the same molecule?
The T/C was 125%.

What does the source list for `CN(C)CCN1Nc2c3cc(O)ccc3nc3c([N+](=O)[O-])ccc1c23.CS(=O)(=O)O`?
Activity (Mus musculus [4]): 2; IC50 (L1210 [1]): 2.7 nM; T/C (Mus musculus [5]): 228%

With `CS(=O)(=O)O.O=[N+]([O-])c1ccc2c3c(nn2CCN2CCCC2)-c2cc(O)ccc2Nc13` as the molecule, how does the IC50 (L1210 [1]) read?
Its IC50 is 3 nM.

And the T/C (Mus musculus [5])?
Its T/C is 250%.

Which IC50 (L1210 [1]) does the source give for `C=CCOc1ccc2nc3c([N+](=O)[O-])ccc4c3c(c2c1)NN4CCCN(C)C.CS(=O)(=O)O` here?
The IC50 was 2200 nM.

And the T/C (Mus musculus [3])?
Its T/C is 221%.

With `C=CCOc1ccc2nc3c([N+](=O)[O-])ccc4c3c(c2c1)NN4CCN(CC)CC.CS(=O)(=O)O` as the molecule, how does the Activity (Mus musculus [10]) read?
The Activity was 1.

And the IC50 (L1210 [1])?
Its IC50 is 580 nM.

And the T/C (Mus musculus [11])?
Its T/C is 258%.

For `CCOc1ccc2c(c1)-c1nn(CCCN(C)C)c3ccc([N+](=O)[O-])c(c13)N2.CS(=O)(=O)O`, which IC50 (L1210 [1]) is on record?
Its IC50 is 220 nM.

What about the T/C (Mus musculus [3]) of the same molecule?
The T/C was 236%.

Which IC50 (L1210 [1]) does the source give for `CCN(CC)CCN1Nc2c3cc4c(cc3nc3c([N+](=O)[O-])ccc1c23)OCO4.CS(=O)(=O)O` here?
The IC50 was 160 nM.

What about the T/C (Mus musculus [9]) of the same molecule?
Its T/C is 173%.

Which results are given for `CCN(CC)CCN1Nc2c3c(Cl)c(O)ccc3nc3c([N+](=O)[O-])ccc1c23.CS(=O)(=O)O`?
IC50 (L1210 [1]): 0.39 nM; T/C (Mus musculus [12]): 196%; Activity (Mus musculus [13]): 1

Which results are given for `CCN(CC)CCOc1ccc2c(c1)-c1nn(CCN(CC)CC)c3ccc([N+](=O)[O-])c(c13)N2.CS(=O)(=O)O`?
IC50 (L1210 [1]): 500 nM; T/C (Mus musculus [9]): 118%

With `COc1ccc2c(c1)-c1nn(CCNCCO)c3ccc([N+](=O)[O-])c(c13)N2` as the molecule, how does the IC50 (L1210 [1]) read?
The IC50 was 450 nM.

With `COc1ccc2c(c1)-c1nn(CCO)c3ccc([N+](=O)[O-])c(c13)N2` as the molecule, how does the ID50 (L1210 [14]) read?
The ID50 was “inactive”.

Which results are given for `COc1ccc2c(c1)-c1nn(CCN3CCCC3)c3ccc([N+](=O)[O-])c(c13)N2.CS(=O)(=O)O`?
IC50 (L1210 [1]): 160 nM; T/C (Mus musculus [2]): 211%

For `Cc1ccc2c(c1)-c1nn(CCNCCO)c3ccc([N+](=O)[O-])c(c13)N2.Cl`, which T/C (Mus musculus [9]) is on record?
Its T/C is 115%.

For `CCN(CC)CCN1Nc2c3cc(OC)c(Cl)cc3nc3c([N+](=O)[O-])ccc1c23.CS(=O)(=O)O`, which IC50 (L1210 [1]) is on record?
Its IC50 is 270 nM.

What about the T/C (Mus musculus [2]) of the same molecule?
The T/C was 112%.

Which results are given for `CCN(CC)CCN1Nc2c3cc(OC)ccc3nc3c([N+](=O)[O-])ccc1c23.CS(=O)(=O)O`?
IC50 (L1210 [1]): 470 nM; Ratio [15]: 0.26; IC50 (HCT-8): 120 nM; T/C (Mus musculus [2]): 242%

For `CCN(CC)CCN1Nc2c3c(O)cccc3nc3c([N+](=O)[O-])ccc1c23.CS(=O)(=O)O`, which IC50 (L1210 [1]) is on record?
The IC50 was 600 nM.

And the T/C (Mus musculus [16])?
The T/C was 117%.

What does the source list for `CCCOc1ccc2c(c1)-c1nn(CCN(CC)CC)c3ccc([N+](=O)[O-])c(c13)N2.CS(=O)(=O)O`?
IC50 (L1210 [1]): 460 nM; Activity (Mus musculus [17]): 2; T/C (Mus musculus [2]): 273%

For `COc1ccc2c(c1)-c1nn(CCCN(C)C)c3ccc([N+](=O)[O-])c(c13)N2.CS(=O)(=O)O`, which Activity (Mus musculus [17]) is on record?
The Activity was 2.

What about the Ratio [18] of the same molecule?
The Ratio was 0.33.

What does the source list for `CCN(CC)CCN1Nc2c3cc(OCc4ccccc4)ccc3nc3c([N+](=O)[O-])ccc1c23.CS(=O)(=O)O`?
IC50 (L1210 [1]): 27 nM; T/C (Mus musculus [9]): 200%
